Only some compounds are listed: those with a hit (about 2% of all), similar ones and a draw of the others.
eIF4H inh: human eIF4H binding inhibitors, primary screen, translation initiation inhibitor project, biochemical, uHTS, fluorescence polarization. eIF4H fluorescence polarization binding assay. inhibition, % at 35 µM. 290,000 compounds, 0.94% hits. AID 2012, 2009;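 also: calls also rest on retests at 20 µM and on dose response follow-up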
DNA FID counter: compounds displacing fluorescent DNA intercalator, primary screen, artefact control for HCV NS3 helicase inhibitor project, biochemical, FID fluorescence; inhibition, % at 7.9 µM; DNA fluorescent intercalator displacement; AID 1845, 2009; 290,000 compounds, 0.17% hits; in the data active = inhibition above about 37%;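 also: 0% = vehicle and 100% = reference compound; higher means more ethidium bromide displaced from hairpin DNA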
core dimer inh: inhibitors of HCV core protein dimerization, primary screen, biochemical, TR-FRET, high-throughput; TR-FRET GST/Flag-core106 dimerization, 1536-well; inhibition, % at 5 µM; 300,000 compounds, 0.33% hits; AID 1899, 2009;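 active = inhibition above the mean of all tested compounds plus 3 SD, set per screening campaign, cut at about 45% in these data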
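Assay system: tagged HCV core106 pair (GST and Flag); medium: KF-containing HEPES buffer, pH 7.45, DTT, CHAPS, BSA; also added: Eu donor and XL665 acceptor anti-tag antibodies; dosing: 5 µM single dose; timing: compound-protein-antibody incubation 4 h at 22.5 °C; signal: TR-FRET 671 and 617 nm emission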
PABP1 MLLE inh: inhibitors of PABP1 MLLE–PAM2 peptide binding, primary screen, biochemical, fluorescence polarization, FITC-PAM2, GST-MLLE; Polyadenylate-binding protein 1 (Homo sapiens), P11940; inhibition, % at 20 µM; 360,000 compounds, 0.36% hits; AID 588489, 2011; in the data active = inhibition above about 35%, passing the limit was not always enough;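 also: plate controls were DMSO wells with GST-MLLE for no effect and wells lacking GST-MLLE protein for full effect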
Target sequence (P11940 whole entry, looked up): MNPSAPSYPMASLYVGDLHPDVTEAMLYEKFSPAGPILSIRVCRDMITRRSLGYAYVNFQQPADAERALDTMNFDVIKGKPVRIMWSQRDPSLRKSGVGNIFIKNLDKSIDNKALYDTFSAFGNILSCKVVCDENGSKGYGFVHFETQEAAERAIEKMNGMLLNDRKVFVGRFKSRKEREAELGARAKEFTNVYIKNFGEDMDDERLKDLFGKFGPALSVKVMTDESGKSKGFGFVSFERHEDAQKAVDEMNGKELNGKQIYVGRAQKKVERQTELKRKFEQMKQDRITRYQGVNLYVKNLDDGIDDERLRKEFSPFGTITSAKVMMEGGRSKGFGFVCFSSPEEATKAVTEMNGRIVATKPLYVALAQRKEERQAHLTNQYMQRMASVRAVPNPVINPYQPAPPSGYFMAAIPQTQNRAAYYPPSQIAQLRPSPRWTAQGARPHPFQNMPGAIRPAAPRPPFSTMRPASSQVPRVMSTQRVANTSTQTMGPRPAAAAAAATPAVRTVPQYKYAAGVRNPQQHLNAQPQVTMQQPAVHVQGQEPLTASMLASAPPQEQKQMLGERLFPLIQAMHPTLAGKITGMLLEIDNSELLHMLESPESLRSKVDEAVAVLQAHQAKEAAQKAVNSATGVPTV
HCV NS3 hel inh: inhibitors of HCV NS3 helicase, primary screen, biochemical, Cy5 molecular beacon fluorescence; Hepatitis C virus NS3 helicase; NS3 helicase DNA unwinding; inhibition, % at 10.9 µM; 290,000 compounds, 0.56% hits; AID 1800, 2009;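 active = inhibition above the mean of all tested compounds plus 3 SD, set per campaign, cut at about 35% in these data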;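 also: 0% = DMSO wells and 100% = thioflavine S control wells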
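test system = hepatitis C virus NS3 helicase domain fragment enzyme | reagent = annealed dual-labelled DNA beacon duplex, ATP-started | times = 1 h at 25 °C | detection = Cy5 fluorescence, 0 and 60 min reads | read-out basis = percent inhibition from t60/t0 fluorescence ratio | control set = DMSO and thioflavine S | replication = one well per compound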
PABP FP inh: PABP poly(A) RNA binding inhibitors, primary screen, biochemical, fluorescence polarization, uHTS; inhibition, % at 35 µM; 290,000 compounds, 1% hits;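 also: calls also rest on retests at 20 µM and on dose response follow-up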
Numbers without * were called inactive; ? = inconclusive; . = no result given; + = active, no number; ! = not active in a repeat. Unless noted, no rule for the calls is given here.

SMILES | eIF4H inh | DNA FID counter | core dimer inh | PABP1 MLLE inh | HCV NS3 hel inh | PABP FP inh
O=C(/C=C/c1ccco1)c1ccc(O)cc1 | 48 | -23 | 4 | . | 35 | 2
Cc1nc([N+](=O)[O-])cn1CC(=O)c1ccc(Br)cc1 | . | . | 2 | 6 | . | .
Cc1ccc(C(=O)NCCCNCCCN(C)C)cn1 | 68* | 19 | -3 | -2 | -10 | 59*
CCN(CC)C(=O)Cn1ncc2c1-c1ccccc1OC2 | 63* | -2 | -12 | 4 | 2 | -22
CCOC(=O)CNc1ccc2c(c1)OCO2 | ? | 1 | 11 | 127 | 1 | 105*
COc1ccc(CCNc2nc(C)c(C(C)=O)s2)cc1OC | -13 | -11 | 7 | 40* | -4 | 9
Cc1ccc(C2CC(c3cccs3)=NN2C(=O)CSc2nc(=O)n3ccc(C)cc3n2)cc1 (stereo unspecified) | . | . | 61* | -31 | . | .
CCCCN(C(=O)C1CC(=O)N(Cc2ccc(C)cc2)C1)c1c(N)n(CC(C)C)c(=O)[nH]c1=O (stereo unspecified) | 3 | -21 | -8 | 14 | 1 | 5
CC(OC(=O)c1cc(=O)[nH]c2ccccc12)C(=O)N1C(C)CCCC1C (stereo unspecified) | . | . | . | 0 | . | .
COc1cccc(C(=O)NC2=NCCS2)c1OC | -9 | -2 | 0 | 40* | 0 | 2
CC(CNc1ccccc1O)C(=O)O (stereo unspecified) | 100 | -6 | -53 | 76* | 14 | 5
C#CCn1c(=NC(=O)c2ccc(S(=O)(=O)N3CCc4ccccc4C3)cc2)sc2cc(S(N)(=O)=O)ccc21 | 9 | -4 | 46 | 15 | 3 | -5
Cc1ccc(C2OCC(C)([N+](=O)[O-])CO2)cc1 (stereo unspecified) | . | . | . | 16 | . | .
CCOC(=O)CNC(=O)/C=C/c1ccc2c(c1)OCO2 | -1 | 0 | 0 | -4 | 16 | -7
COc1ccc(NC(=O)/C(C#N)=C\c2ccc(-c3cc(C(=O)O)ccc3C)o2)cc1 | 79* | -25 | -2 | 18 | 21 | 67*
NC(=S)Nc1cccc(-c2n[nH]c(=S)o2)c1 | -3 | 1 | 1 | -28 | -18 | 4
COc1ccccc1/C=C(/CC(=O)NCc1ccccc1)c1nc2ccccc2s1 | -2 | -17 | 49* | 8 | 12 | 20
NC(=O)C1CCN(C2=C(Cl)C(=O)c3ccccc3C2=O)CC1 | 12 | 8 | -14 | 38 | -4 | 10
Cc1cccc(-c2n[nH]c(=S)n2/N=C/C=C/c2ccco2)c1 | 85* | -14 | 13 | -4 | 29 | 57*
COc1ccc(S(=O)(=O)Nc2ccc3c(c2)C(=O)N([C@@H](C)CO)C[C@@H](C)[C@H](CN(C)S(=O)(=O)c2ccc(F)cc2)OCCCC[C@H](C)O3)cc1 | . | . | . | -2 | . | .
O=[N+]([O-])c1cccc(C(=Nc2cccc(Cl)c2)NO)c1 | 70* | -1 | 1 | 3 | 15 | 14*
COc1cc(/C=N/NC(=O)C(=O)NCc2ccco2)ccc1O | 3 | -2 | -12 | -16 | 11 | 13
Cc1cccn2c(=O)c3cc(C(=O)NCc4ccco4)c(=N)n(CCOCCO)c3nc12 | . | 5 | 18 | 58* | 3 | .
O=c1cc(CSc2nnc(NC3CCCCC3)s2)nc2sccn12 | -2 | -27 | 2 | 0 | -2 | 6
N#Cc1c(Sc2ncc(C(F)(F)F)cc2Cl)nsc1C/C=N\OCc1c(F)cccc1Cl | 18 | 0 | 54* | -55 | 22 | 12
SMILES | eIF4H inh | DNA FID counter | core dimer inh | PABP1 MLLE inh | HCV NS3 hel inh | PABP FP inh
Cc1oc(-c2cccs2)cc1C(=O)N1CCCC(C)(C(=O)O)C1 (stereo unspecified) | . | . | . | -2 | . | .
COc1ccc(NC(=O)c2ccccc2F)cc1Cl | -9 | -2 | -2 | 7 | -3 | -3
CCOc1ccc(-c2nnc(NC(=O)COc3ccccc3F)o2)cc1 | . | . | . | 5 | . | .
Cc1ccc(NC(=O)c2ccc(NCCCN3CCC(C)CC3)c([N+](=O)[O-])c2)cc1F | 40 | 41* | -3 | 0 | -81 | 2
Cc1ccc(Sc2ncccc2COC(=O)NC(C)C)cc1 | + | -1 | 1 | -14 | 1 | 53*
CCN(CC)CCOc1ccc2c(c1)C(=NO)c1cc(OCCN(CC)CC)ccc1-2 | -14 | 90* | -9 | -7 | 28 | 36
COc1cc(C(=O)N2CCC2(C)C(=O)NC(C)C)cc(OC)c1OC (stereo unspecified) | . | . | . | 12 | . | .
CCCNC(=O)C1(C)CCCN(C(=O)c2cc(C)nn2C(C)(C)C)C1 (stereo unspecified) | . | . | . | -2 | . | .
CN1CCc2cccc3c2[C@@H]1Cc1ccc(O)c(O)c1-3 | 26 | 13 | 5 | 46* | -50 | -6
C#CCSc1nsc(SCC#C)c1C#N | 1 | 0 | 63* | 12 | 7 | 1
O=C(NCCN1CCNC1=O)c1ccc2sc([C@@H]3O[C@H](CO)[C@H](O)[C@H](O)[C@H]3O)nc2c1 | . | . | . | -5 | . | .
O=C(Nc1ccc2nc(-c3ccco3)c(-c3ccco3)nc2c1)N1CCCCCC1 | 86 | -18 | 75* | . | 49* | 31
COc1ccc(C(=S)N2CCN(c3ccccc3C)CC2)cc1 | -6 | -16 | 10 | 42* | 12 | 1
COc1cc(NC(=S)Nc2ccc(OC(F)F)cc2)cc(OC)c1 | -4 | -8 | 3 | 41* | -14 | -6
COc1cccc(/C=C/C(=O)OCC(=O)Nc2cccc(S(=O)(=O)NC3=NCCCCC3)c2)c1 | . | . | . | -20 | . | .
CCCN(C(=O)c1cc2c(s1)CCC2)c1c(N)n(Cc2ccccc2)c(=O)[nH]c1=O | 96* | -21 | 46 | -5 | 17 | 55*
O=C(OCc1ccccc1)N1Cc2ccnnc2CC1c1ccccc1Br (stereo unspecified) | . | . | . | 9 | . | .
O=c1cc(CSc2nnnn2-c2ccccc2)nc2sccn12 | 13 | -4 | 4 | 21 | 2 | 3
CCN1CCc2c(sc(N)c2C#N)C1 | 116 | -1 | -5 | 12 | -1 | 66
S=c1[nH]nc2ccc3ccccc3n12 | . | . | . | 1 | . | .
CCOc1ccc(-c2cc(NC(=O)c3c(F)cccc3F)c(C(=O)O)s2)cc1 | 10 | 22 | . | -1 | 32 | 14
Cc1cc(C)c2nc(-c3ccccn3)cc(C(=O)Nc3ccc(S(=O)(=O)Nc4onc(C)c4C)cc3)c2c1 | 97 | -17 | 60* | 9 | -15 | 4
